The values that follow come from ChEMBL document CHEMBL1135024, “Studies toward the discovery of the next generation of antidepressants. Part 2: incorporating a 5-HT(1A) antagonist component into a class of serotonin reuptake inhibitors” (Bioorg Med Chem Lett, 2002).

Test [1] deals with T1, 5-hydroxytryptamine receptor 1A (Homo sapiens) (UniProt P08908).
T1 sequence (whole entry): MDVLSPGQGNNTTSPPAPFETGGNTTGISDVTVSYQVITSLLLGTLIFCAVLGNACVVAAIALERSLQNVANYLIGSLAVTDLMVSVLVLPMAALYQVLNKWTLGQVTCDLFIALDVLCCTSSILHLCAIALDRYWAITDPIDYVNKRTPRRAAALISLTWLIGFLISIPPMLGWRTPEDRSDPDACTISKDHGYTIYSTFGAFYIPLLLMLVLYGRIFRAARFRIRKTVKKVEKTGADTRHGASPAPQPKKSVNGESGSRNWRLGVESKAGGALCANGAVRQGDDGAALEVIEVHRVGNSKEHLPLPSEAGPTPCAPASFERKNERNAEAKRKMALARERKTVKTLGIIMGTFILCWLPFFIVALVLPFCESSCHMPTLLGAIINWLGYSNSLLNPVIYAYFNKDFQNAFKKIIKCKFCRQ
Kind of test: Agonist activity at the 5-hydroxytryptamine 1A receptor was determined in vitro using a [35S]GTP-gamma-S,. In kind it is functional.

Test [2] concerns the target T1, 5-hydroxytryptamine receptor 1A (Homo sapiens). Kind of test: In vitro agonist activity at the 5-hydroxytryptamine 1A receptor. In kind it is functional.
The target in test [3] is T2, 5-hydroxytryptamine receptor 1A (Homo sapiens, UniProt P08908).
T2 sequence (P08908 whole entry): T1 sequence (whole entry)
Nature of the test: Antagonism of 5-hydroxytryptamine 1A receptor determined in vitro. In kind it is functional.

The target in test [4] is T2, 5-hydroxytryptamine receptor 1A. Kind of test: Antagonism of 5-hydroxytryptamine 1A receptor was determined in vitro using a [35S]GTP-gamma-S,. In kind it is functional.
Test [5] deals with Sodium-dependent serotonin transporter (Homo sapiens, UniProt P31645). Kind of test: Affinity for HC Serotonin transporter determined in vitro by incubating compound and [3H]5-HT with human carcinoma (Jar cells), previously treated with staurosporine. In kind it is cell-based. In a few lines: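 Read-out is specific [³H]-5-HT uptake into Jar human carcinoma cells pretreated with staurosporine to enhance transporter expression, after incubation with the test compound.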
Sodium-dependent serotonin transporter (Homo sapiens, UniProt P31645), sequence (P31645 whole entry): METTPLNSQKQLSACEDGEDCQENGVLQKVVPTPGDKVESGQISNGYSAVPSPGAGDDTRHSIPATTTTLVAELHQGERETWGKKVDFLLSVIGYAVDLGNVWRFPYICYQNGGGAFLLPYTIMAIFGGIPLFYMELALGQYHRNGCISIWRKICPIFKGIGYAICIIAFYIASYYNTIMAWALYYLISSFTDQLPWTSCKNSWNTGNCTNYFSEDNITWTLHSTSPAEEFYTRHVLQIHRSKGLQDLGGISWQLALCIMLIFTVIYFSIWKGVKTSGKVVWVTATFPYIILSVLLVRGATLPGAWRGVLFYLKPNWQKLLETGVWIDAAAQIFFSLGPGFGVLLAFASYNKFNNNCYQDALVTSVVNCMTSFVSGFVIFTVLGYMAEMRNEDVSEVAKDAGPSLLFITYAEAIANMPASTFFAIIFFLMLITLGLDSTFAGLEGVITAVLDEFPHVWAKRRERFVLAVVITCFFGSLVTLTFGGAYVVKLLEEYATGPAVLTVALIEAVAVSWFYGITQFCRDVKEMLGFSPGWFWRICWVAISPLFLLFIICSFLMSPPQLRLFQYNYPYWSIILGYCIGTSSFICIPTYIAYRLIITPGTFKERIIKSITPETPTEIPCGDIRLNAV

In test [6] the target is Sodium-dependent serotonin transporter (Rattus norvegicus, UniProt P31652). Kind of test: Affinity for RB Serotonin transporter was determined in vitro by incubating compound. An outline of the steps: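 Radioligand binding to the 5-HT transporter with [³H]-paroxetine. Ki values are the mean of 2–3 experiments, each run in triplicate at six concentrations. 95% confidence limits were generally within 15% of the mean.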
Sodium-dependent serotonin transporter (Rattus norvegicus, UniProt P31652), sequence (P31652 whole entry): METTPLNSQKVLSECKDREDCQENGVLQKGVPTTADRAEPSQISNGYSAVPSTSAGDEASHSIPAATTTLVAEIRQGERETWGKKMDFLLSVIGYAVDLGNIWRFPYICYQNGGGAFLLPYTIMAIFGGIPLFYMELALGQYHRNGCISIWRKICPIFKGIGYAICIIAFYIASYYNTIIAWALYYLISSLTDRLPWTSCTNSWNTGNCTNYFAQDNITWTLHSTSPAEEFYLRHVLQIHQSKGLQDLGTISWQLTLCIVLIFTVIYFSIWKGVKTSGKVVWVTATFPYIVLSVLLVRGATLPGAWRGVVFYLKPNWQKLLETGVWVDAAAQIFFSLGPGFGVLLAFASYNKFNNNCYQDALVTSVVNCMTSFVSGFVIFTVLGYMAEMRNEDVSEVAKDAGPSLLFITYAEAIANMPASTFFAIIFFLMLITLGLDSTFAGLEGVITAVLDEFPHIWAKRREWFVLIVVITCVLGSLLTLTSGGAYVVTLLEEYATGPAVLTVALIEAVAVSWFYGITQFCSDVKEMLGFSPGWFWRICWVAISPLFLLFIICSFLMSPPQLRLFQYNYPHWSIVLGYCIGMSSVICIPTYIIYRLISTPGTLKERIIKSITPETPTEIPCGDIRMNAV

Test [7] deals with T3, Adrenergic receptor alpha-1 (Rattus norvegicus, UniProt P15823+P23944+P43140).
T3 sequence (P15823 whole entry): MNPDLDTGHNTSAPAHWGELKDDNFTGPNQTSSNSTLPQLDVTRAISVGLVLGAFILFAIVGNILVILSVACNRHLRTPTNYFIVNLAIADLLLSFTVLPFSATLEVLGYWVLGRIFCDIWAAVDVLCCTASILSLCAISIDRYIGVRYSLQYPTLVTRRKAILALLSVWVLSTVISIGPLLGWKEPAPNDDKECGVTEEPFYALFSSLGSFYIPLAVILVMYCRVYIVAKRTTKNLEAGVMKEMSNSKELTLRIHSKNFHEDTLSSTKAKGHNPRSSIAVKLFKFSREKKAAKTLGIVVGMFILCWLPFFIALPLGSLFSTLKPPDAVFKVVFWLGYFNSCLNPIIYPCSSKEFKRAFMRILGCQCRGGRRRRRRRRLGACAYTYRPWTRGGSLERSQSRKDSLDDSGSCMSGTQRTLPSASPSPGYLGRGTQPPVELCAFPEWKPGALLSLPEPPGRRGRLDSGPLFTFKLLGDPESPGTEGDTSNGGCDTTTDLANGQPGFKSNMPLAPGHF
T3 sequence (P23944 whole entry): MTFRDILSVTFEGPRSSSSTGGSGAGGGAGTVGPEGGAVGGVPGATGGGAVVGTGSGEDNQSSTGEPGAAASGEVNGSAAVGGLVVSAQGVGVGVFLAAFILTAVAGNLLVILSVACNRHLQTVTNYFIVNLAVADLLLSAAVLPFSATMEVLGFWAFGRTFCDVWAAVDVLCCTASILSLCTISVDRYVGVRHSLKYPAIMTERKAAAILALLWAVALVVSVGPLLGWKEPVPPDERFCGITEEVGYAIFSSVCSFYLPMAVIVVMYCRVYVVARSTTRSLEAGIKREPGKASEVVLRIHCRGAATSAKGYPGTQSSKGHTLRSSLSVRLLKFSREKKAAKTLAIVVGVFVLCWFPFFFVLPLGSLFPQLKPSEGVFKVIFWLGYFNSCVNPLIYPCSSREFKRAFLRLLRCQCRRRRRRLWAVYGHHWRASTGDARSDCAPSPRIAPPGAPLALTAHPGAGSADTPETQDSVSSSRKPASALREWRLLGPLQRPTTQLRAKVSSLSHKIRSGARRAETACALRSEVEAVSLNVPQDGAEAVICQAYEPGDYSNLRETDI
T3 sequence (P43140 whole entry): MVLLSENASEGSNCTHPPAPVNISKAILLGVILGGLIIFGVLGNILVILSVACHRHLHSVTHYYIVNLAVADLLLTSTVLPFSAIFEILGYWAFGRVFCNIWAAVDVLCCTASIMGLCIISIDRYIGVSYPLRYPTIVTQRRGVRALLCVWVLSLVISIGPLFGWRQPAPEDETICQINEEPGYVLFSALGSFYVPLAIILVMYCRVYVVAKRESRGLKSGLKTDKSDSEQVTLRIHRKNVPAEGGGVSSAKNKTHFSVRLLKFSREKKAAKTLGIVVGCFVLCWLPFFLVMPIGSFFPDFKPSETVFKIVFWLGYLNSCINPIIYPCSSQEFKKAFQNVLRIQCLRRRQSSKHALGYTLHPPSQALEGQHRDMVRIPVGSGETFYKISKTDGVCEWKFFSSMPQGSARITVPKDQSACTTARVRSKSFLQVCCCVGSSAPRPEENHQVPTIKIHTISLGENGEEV
Nature of the test: In vitro binding affinity towards Alpha-1 adrenergic receptor was determined by the displacement of [3H]prazosin. In kind it is protein assay. In a few lines:
(§1)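 Displacement binding: [³H]-prazosin for α1 and [³H]-8-OH-DPAT for human 5-HT1A. Ki values are the mean of 2–3 experiments at six concentrations, each in triplicate. 95% confidence limits were generally within 15% of the mean.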

For test [8], the target named is T1, 5-hydroxytryptamine receptor 1A (Homo sapiens). Nature of the test: Agonist activity at the 5-hydroxytryptamine 1A receptor determined in vitro using a [35S]GTP-gamma-S,. In kind it is functional.
Test [9] has as its target T2, 5-hydroxytryptamine receptor 1A. Nature of the test: In vitro binding affinity towards Human 5-hydroxytryptamine 1A receptor by the displacement of [3H]8-OH-DPAT. In kind it is single protein. An outline of the steps:
as §1

For test [10] the target is unchanged. Nature of the test: Antagonism at the 5-hydroxytryptamine 1A receptor was determined in vitro using a [35S]GTP-gamma-S,. In kind it is functional.
For test [11] the target is unchanged. Kind of test: Antagonism at the 5-hydroxytryptamine 1A receptor in vitro. In kind it is functional.

What is called IC50 is the midpoint of a concentration-inhibition curve. What is called Ki is a measure of affinity in units of concentration, obtained from inhibition or displacement. Low values mean a stronger hold on the target, high ones a looser hold on the target. `Fc1ccc2[nH]cc(C3=CCN(CCOc4cccc5c4OCCO5)CC3)c2c1`: the Emax in test [1] was determined as 11; in test [2] it was 0. Besides, the figures for the IC50 in test [3] and in [4] were 1040 nM and 684 nM, respectively. Further, the Ki in [5] was 46.9 nM; in test [6] it was 1.17 nM; in test [7], 30 nM.
For the compound `C1=C(c2c[nH]c3ccccc23)CCN(CCOc2cccc3[nH]ccc23)C1`, the Emax in test [8] came to 7.5; in test [2], 0. The Ki in test [9] amounted to 21.6 nM; in test [5], 41.2 nM; in test [6] it was 0.03 nM; in test [7] it was 0.19 nM. Further, the IC50 in [3] came to 33 nM; in [10], 115 nM.
`C1=C(c2c[nH]c3ncccc23)CCN(CCOc2cccc3c2OCCO3)C1`: the Emax in test [1] was 30; in test [2], 0. In test [11], this compound returned an IC50 of 969 nM. Further, the Ki in test [5] turned out to be 276 nM; in test [7], 33 nM.
Take `C1=C(c2c[nH]c3ncccc23)CCN(CCOc2cccc3ncccc23)C1`: the Emax in test [1] and in test [2] was 0 throughout. The IC50 worked out at 90 nM in test [3] and 181 nM in [10]. Moreover, the figures for the Ki in test [5] and in [7] were 387 nM and 78 nM, respectively.
For the compound `C1=C(c2c[nH]c3ncccc23)CCN(CCOc2cccc3[nH]ccc23)C1`, the Emax in [1] came out at 7; in test [2] it was 0. Also, the IC50 in [3] was 12 nM; in [4] it was 38.9 nM. Also, the values for the Ki in [5] and in [7] were 175 nM and 0.9 nM, respectively.
Regarding `Fc1ccc2c(C3CCN(CCOc4cccc5c4OCCO5)CC3)c[nH]c2c1`, the Emax amounted to 29.5 in test [1] and 0 in [2]. The Ki was found to be 19.6 nM in test [9], 128 nM in test [5], 4.7 nM in test [6] and 2.8 nM in test [7]. Also, the IC50 came out at 920 nM in [3] and 666 nM in test [4].
For the compound `C1=C(c2c[nH]c3ccccc23)CCN(CCOc2cccc3ncccc23)C1`, the values for the Emax in test [1] and in [2] were 14 and 0, respectively. The Ki in [9] came out at 92.6 nM; in test [5] it was 93.6 nM; in test [6] it was 0.23 nM; in test [7], 3.6 nM. The IC50 in test [3] turned out to be 686 nM; in test [4], 524 nM.
In test [6], `Fc1ccc2[nH]cc(CC3CCN(CCOc4cccc5c4OCCO5)CC3)c2c1` returned a Ki of 0.01 nM.
As to `C1=C(c2c[nH]c3ccccc23)CCN(CCOc2cccc3c2OCCO3)C1`, the Emax turned out to be 21 in [1] and 0 in [2]. In addition, the values for the IC50 in [3] and in test [4] were 115 nM and 222 nM, respectively. Also, the inhibition constant Ki in test [5] came to 45 nM; in [6] it was 0.17 nM; in test [7] it was 4.7 nM.
In turn, `Fc1ccc2c(C3=CCN(CCOc4cccc5c4OCCO5)CC3)c[nH]c2c1` came in with an Emax in [1] of 53. Also, the Ki turned out to be 83.6 nM in test [9], 19.8 nM in test [5], 0.15 nM in [6] and 4.1 nM in [7].
